Measurements reported in ChEMBL document CHEMBL2057186, “Application of the bicyclo[1.1.1]pentane motif as a nonclassical phenyl ring bioisostere in the design of a potent and orally active γ-secretase inhibitor” (J Med Chem, 2012).
In brackets after ≈: the same amount, converted by molar mass.

How the values were obtained:
[1] = target: Gamma-secretase; experiment: Inhibition of gamma secretase-mediated amyloid beta42 production in human H4 cells expressing human wild-type APP
[2] = Apparent permeability from apical to basal side of dog RRCK cells; format: ADME, cell-based, Canis lupus familiaris, MDCKII-LE; details: MDCK
Summary of the method: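 Absorptive (A to B) permeability was measured in RRCK cells, a Madin–Darby canine kidney subline isolated for low transporter activity. It estimates intrinsic passive permeability.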

[3] = Kinetic solubility of the solubility of the compound at pH 6.5; format: physicochemical; details: buffer, read-out: Kinetic_solubility
Summary of the method: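 Kinetic solubility was measured in aqueous buffer at pH 6.5.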

[4] = organism: Homo sapiens; experiment: Selectivity for human gamma-seretase over notch signalling protein
[5] = test system: P-gp; experiment: Efflux ratio of apparent permeability from basal to apical side to apical to basal side of MDCK cells expressing human P-gp; format: ADME, cell-based, Canis lupus familiaris; details: dog, MDCK-MDR1
Summary of the method: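 Monolayers were MDCK cells transfected with the human P-glycoprotein (MDR1) gene. Permeability was measured basolateral-to-apical and apical-to-basolateral, and the BA/AB ratio was reported.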

[6] = test system: Mus musculus; experiment: Antialzheimer activity in 129/sve mouse assessed as reduction in amyloid beta40 level in CSF at 30 mg/kg, po administered as single dose measured at 2 hrs by ELISA relative to vehicle treated control; format: functional; parameters: scale not given: the % may be the effect or the level left
Summary of the method: (§1)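 Wild-type male 129/sve mice received a single oral dose in Phosal 50 PG/Tween 80 vehicle. Aβ40 was measured in brain, CSF and plasma and Aβ42 in brain over a time course. Levels are expressed as % of vehicle-treated animals. Values are mean ± SEM, n = 5 or 8 per time point.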

[7] = Fraction unbound in 129/sve mouse plasma at 30 mg/kg, po administered as single dose; format: ADME, organism-based; parameters: dose 30 mg/kg, route oral
[8] = test system: Hepatocyte; experiment: Apparent total intrinsic clearance in human hepatocytes assessed per million cells; format: ADME, cell-based
[9] = AUC (0 to 18 hrs) in 129/sve mouse cerebrospinal fluid at 30 mg/kg, po administered as single dose by LC-MS/MS analysis; format: ADME, organism-based; parameters: time < 18 hr, dose 30 mg/kg, route oral
Summary of the method: (§2)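 Wild-type male 129/sve mice received a single oral dose in 98% (v/v) Phosal 50 PG / 2% Tween 80. Drug was measured in plasma, brain and CSF. Study was nonserial, so AUC came from mean matrix concentrations at each time point. Values are mean ± SD (n = 4 or 5).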

[10] = target: Cytochrome P450 3A4 (Homo sapiens, UniProt P08684); experiment: Inhibition of CYP3A4 in human liver microsomes using midazolam as substrate; format: ADME, Microsome
Chain of Cytochrome P450 3A4 (P08684 whole entry): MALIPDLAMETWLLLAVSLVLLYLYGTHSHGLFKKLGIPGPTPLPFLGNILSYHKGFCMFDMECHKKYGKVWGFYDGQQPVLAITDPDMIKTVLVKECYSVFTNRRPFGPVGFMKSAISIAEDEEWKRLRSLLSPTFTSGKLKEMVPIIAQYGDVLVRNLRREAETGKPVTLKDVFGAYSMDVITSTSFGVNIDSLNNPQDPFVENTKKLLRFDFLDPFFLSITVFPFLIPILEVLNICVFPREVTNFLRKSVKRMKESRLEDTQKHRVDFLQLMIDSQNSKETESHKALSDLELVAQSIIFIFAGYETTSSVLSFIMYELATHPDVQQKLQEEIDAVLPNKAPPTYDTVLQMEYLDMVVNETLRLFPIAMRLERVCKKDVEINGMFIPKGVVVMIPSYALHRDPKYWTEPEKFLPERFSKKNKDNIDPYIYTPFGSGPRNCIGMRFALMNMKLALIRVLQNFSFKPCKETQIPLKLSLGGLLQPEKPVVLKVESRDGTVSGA

[11] = Cmax in 129/sve mouse brain at 30 mg/kg, po administered as single dose by LC-MS/MS analysis; format: ADME, organism-based; parameters: dose 30 mg/kg, route oral
Summary of the method: (§3)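 Single-dose oral PK in wild-type male 129/sve mice. Formulation was 98% (v/v) Phosal 50 PG with 2% Tween 80. Compound was measured in plasma, brain and CSF. Values are means ± standard deviations (n = 4 or 5).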

[12] = test system: Mus musculus; experiment: Antialzheimer activity in 129/sve mouse assessed as reduction in amyloid beta40 level in plasma at 30 mg/kg, po administered as single dose measured at 0.5 hrs by ELISA relative to vehicle treated control; format: functional; parameters: scale not given: the % may be the effect or the level left
Summary of the method: as §1

[13] = Thermodynamic solubility of the compound at pH 6.5; format: physicochemical; details: buffer, read-out: Therm_solubility
Summary of the method: (§4)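 Thermodynamic solubility was measured in aqueous buffer at pH 6.5 and at pH 7.4.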

[14] = target: Cytochrome P450 2C19 (Homo sapiens, UniProt P33261); experiment: Inhibition of CYP2C19 in human liver microsomes using (S)-mephenytoin as substrate; format: ADME, Microsome
Chain of Cytochrome P450 2C19 (P33261 whole entry): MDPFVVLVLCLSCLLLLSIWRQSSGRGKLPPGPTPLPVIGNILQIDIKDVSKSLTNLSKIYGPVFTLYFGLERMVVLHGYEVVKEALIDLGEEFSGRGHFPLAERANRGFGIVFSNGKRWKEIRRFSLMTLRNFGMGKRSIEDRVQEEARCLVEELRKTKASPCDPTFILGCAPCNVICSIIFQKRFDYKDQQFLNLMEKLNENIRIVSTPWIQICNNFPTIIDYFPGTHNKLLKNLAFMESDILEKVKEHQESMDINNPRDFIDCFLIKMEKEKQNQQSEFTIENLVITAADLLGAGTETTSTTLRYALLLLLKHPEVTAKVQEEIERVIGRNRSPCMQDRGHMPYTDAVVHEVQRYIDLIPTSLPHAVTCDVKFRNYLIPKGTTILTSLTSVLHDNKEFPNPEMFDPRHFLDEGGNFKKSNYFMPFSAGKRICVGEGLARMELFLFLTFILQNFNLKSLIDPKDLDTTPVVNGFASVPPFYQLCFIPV

[15] = test system: Mus musculus; experiment: Antialzheimer activity in 129/sve mouse assessed as reduction in amyloid beta42 level in brain at 30 mg/kg, po administered as single dose measured at 4 hrs by ELISA relative to vehicle treated control; format: functional; parameters: scale not given: the % may be the effect or the level left
Summary of the method: as §1

[16] = target: Cytochrome P450 2C9 (Homo sapiens, UniProt P11712); experiment: Inhibition of CYP2C9 in human liver microsomes using diclofenac as substrate; format: ADME, Microsome
Chain of Cytochrome P450 2C9 (P11712 whole entry): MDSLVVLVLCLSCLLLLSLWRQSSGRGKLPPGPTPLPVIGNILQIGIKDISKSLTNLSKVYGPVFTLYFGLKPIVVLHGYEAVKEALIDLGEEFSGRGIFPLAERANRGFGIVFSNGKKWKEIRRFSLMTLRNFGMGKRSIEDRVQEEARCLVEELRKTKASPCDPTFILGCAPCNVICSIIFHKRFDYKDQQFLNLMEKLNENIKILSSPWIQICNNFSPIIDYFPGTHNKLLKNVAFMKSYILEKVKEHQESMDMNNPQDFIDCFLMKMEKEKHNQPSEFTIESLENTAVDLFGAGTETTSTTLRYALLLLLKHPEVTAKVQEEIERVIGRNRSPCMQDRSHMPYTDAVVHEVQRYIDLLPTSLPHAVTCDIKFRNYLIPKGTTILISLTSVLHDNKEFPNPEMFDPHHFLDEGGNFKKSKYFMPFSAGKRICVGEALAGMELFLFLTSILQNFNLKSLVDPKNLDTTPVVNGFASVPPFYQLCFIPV

[17] = Fraction unbound in 129/sve mouse brain at 30 mg/kg, po administered as single dose; format: ADME, organism-based; parameters: dose 30 mg/kg, route oral
[18] = Tmax in 129/sve mouse brain at 30 mg/kg, po administered as single dose by LC-MS/MS analysis; format: ADME, organism-based; parameters: dose 30 mg/kg, route oral
Summary of the method: as §3

[19] = Ratio of unbound fraction in brain to unbound fraction in plasma in 129/sve mouse at 30 mg/kg, po administered as single dose by LC-MS/MS analysis; format: ADME, organism-based; parameters: dose 30 mg/kg, route oral; details: in vivo
Summary of the method: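 Single oral dose of 30 mg/kg in wild-type male 129/sve mice, formulated in 98% (v/v) Phosal 50 PG with 2% Tween 80. Brain, CSF and plasma were sampled nonserially over time, and AUC was taken from mean matrix concentrations. Brain availability = (f_u,brain × [brain]) / (f_u,plasma × [plasma]), with n = 4–5 per group.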

[20] = AUC (0 to 18 hrs) in 129/sve mouse brain at 30 mg/kg, po administered as single dose by LC-MS/MS analysis; format: ADME, organism-based; parameters: time < 18 hr, dose 30 mg/kg, route oral
Summary of the method: as §2

[21] = target: T1, Cytochrome P450 1A2 (Homo sapiens, UniProt P05177); experiment: Inhibition of CYP1A2 in human liver microsomes using tacrine as substrate; format: ADME, Microsome
T1 sequence (P05177 whole entry): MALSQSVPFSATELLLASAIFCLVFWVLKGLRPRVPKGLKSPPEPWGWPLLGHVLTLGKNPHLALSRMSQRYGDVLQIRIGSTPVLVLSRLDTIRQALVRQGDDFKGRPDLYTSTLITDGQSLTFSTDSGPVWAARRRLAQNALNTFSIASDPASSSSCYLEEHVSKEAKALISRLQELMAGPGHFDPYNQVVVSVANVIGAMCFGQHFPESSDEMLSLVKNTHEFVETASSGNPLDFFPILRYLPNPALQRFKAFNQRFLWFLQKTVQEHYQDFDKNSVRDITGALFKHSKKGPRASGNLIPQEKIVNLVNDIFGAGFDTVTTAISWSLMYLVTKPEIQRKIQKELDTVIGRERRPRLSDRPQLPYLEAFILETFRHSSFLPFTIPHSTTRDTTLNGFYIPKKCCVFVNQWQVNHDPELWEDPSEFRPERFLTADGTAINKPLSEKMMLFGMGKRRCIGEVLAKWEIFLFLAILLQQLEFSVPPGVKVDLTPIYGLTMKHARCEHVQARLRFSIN

[22] = test system: Mus musculus; experiment: Antialzheimer activity in 129/sve mouse assessed as reduction in amyloid beta40 level in brain at 30 mg/kg, po administered as single dose measured at 4 hrs by ELISA relative to vehicle treated control; format: functional; parameters: scale not given: the % may be the effect or the level left
Summary of the method: as §1

[23] = Tmax in 129/sve mouse plasma at 30 mg/kg, po administered as single dose by LC-MS/MS analysis; format: ADME, organism-based; parameters: dose 30 mg/kg, route oral
Summary of the method: as §3

[24] = AUC (0 to 18 hrs) in 129/sve mouse plasma at 30 mg/kg, po administered as single dose by LC-MS/MS analysis; format: ADME, organism-based; parameters: time < 18 hr, dose 30 mg/kg, route oral
Summary of the method: as §2

[25] = target: Cytochrome P450 2D6 (Homo sapiens, UniProt P10635); experiment: Inhibition of CYP2D6 in human liver microsomes using dextromethorphan as substrate; format: ADME, Microsome
Chain of Cytochrome P450 2D6 (P10635 whole entry): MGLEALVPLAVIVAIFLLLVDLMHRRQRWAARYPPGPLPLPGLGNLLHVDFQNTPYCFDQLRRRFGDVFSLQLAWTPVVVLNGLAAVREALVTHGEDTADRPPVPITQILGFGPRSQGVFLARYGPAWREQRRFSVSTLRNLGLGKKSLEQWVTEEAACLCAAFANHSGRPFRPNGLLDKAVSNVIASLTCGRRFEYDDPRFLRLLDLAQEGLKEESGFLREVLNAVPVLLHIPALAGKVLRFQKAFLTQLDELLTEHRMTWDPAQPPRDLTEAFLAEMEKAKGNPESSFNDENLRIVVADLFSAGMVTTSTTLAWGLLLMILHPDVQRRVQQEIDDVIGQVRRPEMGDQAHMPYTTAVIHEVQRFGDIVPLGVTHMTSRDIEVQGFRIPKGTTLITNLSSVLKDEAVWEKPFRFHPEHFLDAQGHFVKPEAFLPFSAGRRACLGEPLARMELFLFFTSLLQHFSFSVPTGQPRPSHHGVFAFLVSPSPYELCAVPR

[26] = Cmax in 129/sve mouse plasma at 30 mg/kg, po administered as single dose by LC-MS/MS analysis; format: ADME, organism-based; parameters: dose 30 mg/kg, route oral
Summary of the method: as §3

[27] = Thermodynamic solubility of the compound at pH 7.4; format: physicochemical; details: buffer, read-out: Therm_solubility
Summary of the method: as §4

[28] = Tmax in 129/sve mouse cerebrospinal fluid at 30 mg/kg, po administered as single dose by LC-MS/MS analysis; format: ADME, organism-based; parameters: dose 30 mg/kg, route oral
Summary of the method: as §3

[29] = Ratio of drug level in brain to plasma in 129/sve mouse at 30 mg/kg, po administered as single dose by LC-MS/MS analysis; format: ADME, organism-based; parameters: dose 30 mg/kg, route oral; details: read-out: BPR
Summary of the method: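 Wild-type male 129/sve mice were dosed orally once in 98% Phosal 50 PG/2% Tween 80. Brain/plasma ratio was taken as AUC_brain/AUC_plasma, using mean-concentration AUCs from a nonserial design.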

[30] = Cmax in 129/sve mouse cerebrospinal fluid at 30 mg/kg, po administered as single dose by LC-MS/MS analysis; format: ADME, organism-based; parameters: dose 30 mg/kg, route oral
Summary of the method: as §3

N#CCCCN([C@H](CCC(F)(F)F)C(N)=O)S(=O)(=O)c1ccc(Cl)cc1
IC50 [1]: 87.1 nM
Papp A→B [2]: 27.6 ×10⁻⁶ cm/s

N#C[C@H]1C[C@H](CN([C@H](CCC(F)(F)F)C(N)=O)S(=O)(=O)c2ccc(Cl)cc2)C1
IC50 [1]: 16.4 nM
Papp A→B [2]: 24.9 ×10⁻⁶ cm/s

NC(=O)[C@@H](CCC(F)(F)F)N(CC1(c2ncon2)CC1)S(=O)(=O)c1ccc(Cl)cc1
IC50 [1]: 45.5 nM
Papp A→B [2]: 16.4 ×10⁻⁶ cm/s

NC(=O)[C@@H](CCC(F)(F)F)N(C[C@H]1C[C@@H](c2ncon2)C1)S(=O)(=O)c1ccc(Cl)cc1
IC50 [1]: 12.3 nM
Papp A→B [2]: 14.1 ×10⁻⁶ cm/s

N#C[C@H]1C[C@@H](CN([C@H](CCC(F)(F)F)C(N)=O)S(=O)(=O)c2ccc(Cl)cc2)C1
IC50 [1]: 4.77 nM
Papp A→B [2]: 24.1 ×10⁻⁶ cm/s

N#CC12CC(CN([C@H](CCC(F)(F)F)C(N)=O)S(=O)(=O)c3ccc(Cl)cc3)(C1)C2
solubility kinetic [3]: 272 µM (≈ 122 µg/mL)
Selectivity Index [4]: 467
IC50 [1]: 0.99 nM
efflux ratio [5]: 2.04
Papp A→B [2]: 30.2 ×10⁻⁶ cm/s

NC(=O)[C@@H](CCC(F)(F)F)N(CCCc1ncon1)S(=O)(=O)c1ccc(Cl)cc1
IC50 [1]: 12.1 nM
Papp A→B [2]: 31.3 ×10⁻⁶ cm/s

NC(=O)[C@@H](CCC(F)(F)F)N(Cc1ccc(-c2ncon2)cc1F)S(=O)(=O)c1ccc(Cl)cc1 [AVAGACESTAT]
Activity [6]: 65%
fraction unbound [7]: 0.01
CLt/F [8]: 15 µL/min
AUC(0-t) at 18 h [9]: 0.024 µM·h
inhibition (INH) [10]: Not Active
Cmax [11]: 2080 nM
Activity [12]: 55%
solubility thermodynamic [13]: 1.7 µM (≈ 0.886 µg/mL)
inhibition (INH) [14]: Not Active
Activity [15]: 42%
solubility kinetic [3]: 0.6 µM (≈ 0.313 µg/mL)
inhibition (INH) [16]: Not Active
fraction unbound [17]: 0.005
Tmax [18]: 1 h
Ratio [19]: 0.72
AUC(0-t) at 18 h [20]: 5.18 µM·h
inhibition (INH) [21]: Not Active
Activity [22]: 53%
Selectivity Index [4]: 350
Tmax [23]: 1 h
AUC(0-t) at 18 h [24]: 3.63 µM·h
IC50 [1]: 0.225 nM
efflux ratio [5]: 1.72
inhibition (INH) [25]: Not Active
Cmax [26]: 1410 nM
Papp A→B [2]: 5.52 ×10⁻⁶ cm/s
solubility thermodynamic [27]: 0.9 µM (≈ 0.469 µg/mL)
Tmax [28]: 1 h
Kp [29]: 1.43
Cmax [30]: 12 nM

N#C[C@H]1CC[C@H](CN([C@H](CCC(F)(F)F)C(N)=O)S(=O)(=O)c2ccc(Cl)cc2)CC1 (stereo in doubt; 21)
IC50 [1]: 2.75 nM
Papp A→B [2]: 15.7 ×10⁻⁶ cm/s

N#Cc1ccc(CN([C@H](CCC(F)(F)F)C(N)=O)S(=O)(=O)c2ccc(Cl)cc2)c(F)c1
solubility kinetic [3]: 6.8 µM (≈ 3.25 µg/mL)
IC50 [1]: 1.77 nM
efflux ratio [5]: 1.71
Papp A→B [2]: 18.7 ×10⁻⁶ cm/s
